ChEMBL document CHEMBL4334482, “Cysteine Residue Containing Merocytochalasans and 17,18-seco-Aspochalasins from Aspergillus micronesiensis” (J Nat Prod, 2019)
Converted amounts (≈) assume the structure as drawn. The source made the active and inactive calls. The rule behind the calls is not given here.

Assays:
Hep 3B2 = assay: Cytotoxicity against human Hep3B cells assessed as reduction in cell viability by MTS assay; format: functional, cell-based
Summary of the method: (§1)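 In vitro cytotoxicity was tested on a panel of five human cancer lines (HL60, A549, Hep3B, MCF-7, SW480), following an earlier published method. Values are reported as IC50 in μM.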

SW480 = assay: Cytotoxicity against human SW480 cells assessed as reduction in cell viability by MTS assay; format: functional, cell-based; summary of the method: as §1
A549 = assay: Cytotoxicity against human A549 cells assessed as reduction in cell viability by MTS assay; format: functional, cell-based; summary of the method: as §1
MCF7 = assay: Cytotoxicity against human MCF7 cells assessed as reduction in cell viability by MTS assay; format: functional, cell-based; summary of the method: as §1
HL-60 = assay: Cytotoxicity against human HL60 cells assessed as reduction in cell viability by MTS assay; format: functional, cell-based; summary of the method: as §1
Staphylococcus aureus [1] = assay: Antibacterial activity against Staphylococcus aureus; format: functional
Staphylococcus aureus [2] = assay: Antibacterial activity against methicillin-resistant Staphylococcus aureus; format: functional
Candida albicans = assay: Antifungal activity against Candida albicans assessed as reduction in fungal growth incubated for 48 hrs by two fold serial dilution method; format: functional

Row | SMILES | Activity (Hep 3B2) | Activity (SW480) | Activity (A549) | Activity (MCF7) | Activity (HL-60) | MIC50 (Staphylococcus aureus [1]) [µg/mL] | MIC90 (Staphylococcus aureus [1]) [µg/mL] | MIC50 (Staphylococcus aureus [2]) [µg/mL] | MIC90 (Staphylococcus aureus [2]) [µg/mL] | IC50 (Hep 3B2) [µM] | IC50 (SW480) [µM] | IC50 (A549) [µM] | IC50 (MCF7) [µM] | IC50 (HL-60) [µM] | MIC50 (Candida albicans) [µg/mL] | MIC90 (Candida albicans) [µg/mL]
1 | COC(=O)CCC(=O)[C@@]12C(=O)N[C@@H](CC(C)C)[C@@H]1[C@H](C)C(C)=C[C@@H]2/C=C(\C)CCC(=O)O | inactive | inactive | inactive | inactive | inactive | – | – | – | – | – | – | – | – | – | – | –
2 | COC(=O)CC/C(C)=C/[C@H]1C=C(C)[C@@H](C)[C@H]2[C@H](CC(C)C)NC(=O)[C@]21C(=O)CCC(=O)O | inactive | inactive | inactive | inactive | inactive | – | – | – | – | – | – | – | – | – | – | –
3 | COC(=O)[C@H](O)CS[C@@H]1CC(=O)[C@H](O)CC/C(C)=C/[C@H]2C=C(C)[C@@H](C)[C@H]3[C@H](CC(C)C)NC(=O)[C@]32C1=O | – | – | – | – | – | 14.5 (≈ 27.1 µM) | 27 (≈ 50.4 µM) | 10.6 (≈ 19.8 µM) | 14.7 (≈ 27.4 µM) | 8.2 | 13.6 | 16.7 | 17.1 | 3 | 94.7 (≈ 177 µM) | > 100
4 | CC(=O)NCCS[C@@H]1CC(=O)[C@H](O)CC/C(C)=C/[C@H]2C=C(C)[C@@H](C)[C@H]3[C@H](CC(C)C)NC(=O)[C@]32C1=O | – | – | – | – | – | 40.8 (≈ 78.7 µM) | 58.5 (≈ 113 µM) | 17.5 (≈ 33.7 µM) | 28.4 (≈ 54.8 µM) | 19.9 | 10.1 | > 20 | 16.1 | 9.3 | 43.3 (≈ 83.5 µM) | 89.9 (≈ 173 µM)
